# How the values were obtained:
# [1] = Hydrolysis were done at 25 degree C in 0.05 M phosphate buffer (pH 7.4); format: ADME
# Summary of the method: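 Model pyridinium salts were hydrolysed to pyridones at 25 °C in 0.05 M phosphate buffer, pH 7.4. Decay of the pyridinium UV absorption maximum was monitored over time, giving pseudo-first-order k_obs and half-life.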
# [2] = Half life of the compound; format: ADME
# P388 [3] = assay: In vivo activity against P388 Lymphocytic Leukemia in CD2F1 mice at the dose of 50 mg/kg, activity expressed as % T/C; format: functional, Mus musculus
# Summary of the method: (§1)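 CD2F1 mice were inoculated with ascitic fluid holding ca. 10^6 P388 cells. Drug was given daily from 24 h after inoculation, from solutions or suspensions made fresh each day, some as a saline suspension. TDS is survivors/initial animals on day 5. BWD is body weight on day 5 minus day 1. %T/C compares median survival of treated and control mice.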
# P388 [4] = assay: In vivo activity against P388 Lymphocytic Leukemia in CD2F1 mice at the dose of 200 mg/kg, activity expressed as TDS; 4/4; format: functional, Mus musculus; summary of the method: as §1
# P388 [5] = assay: In vivo activity against P388 Lymphocytic Leukemia in CD2F1 mice at the dose of 25 mg/kg, activity expressed as TDS; 4/4; format: functional, Mus musculus; summary of the method: as §1
# P388 [6] = assay: In vivo activity against P388 Lymphocytic Leukemia in CD2F1 mice at the dose of 50 mg/kg, activity expressed as TDS; 4/4; format: functional, Mus musculus; summary of the method: as §1
# P388 [7] = assay: In vivo body weight difference was determined in P388 Lymphocytic Leukemia in CD2F1 mice at the dose of 100 mg/kg; format: functional, Mus musculus
# P388 [8] = assay: In vivo body weight difference was determined in P388 Lymphocytic Leukemia in CD2F1 mice at the dose of 200 mg/kg; format: functional, Mus musculus
# P388 [9] = assay: In vivo body weight difference was determined in P388 Lymphocytic Leukemia in CD2F1 mice at the dose of 25 mg/kg; format: functional, Mus musculus
# P388 [10] = assay: In vivo body weight difference was determined in P388 Lymphocytic Leukemia in CD2F1 mice at the dose of 50 mg/kg; format: functional, Mus musculus
# P388 [11] = assay: In vivo activity against P388 Lymphocytic Leukemia in CD2F1 mice at the dose of 200 mg/kg, activity expressed as % T/C; format: functional, Mus musculus; summary of the method: as §1
# P388 [12] = assay: In vivo activity against P388 Lymphocytic Leukemia in CD2F1 mice at the dose of 25 mg/kg, activity expressed as % T/C; format: functional, Mus musculus; summary of the method: as §1
# P388 [13] = assay: In vivo activity against P388 Lymphocytic Leukemia in CD2F1 mice at the dose of 100 mg/kg, activity expressed as TDS; 4/4; format: functional, Mus musculus; summary of the method: as §1
# P388 [14] = assay: In vivo activity against P388 Lymphocytic Leukemia in CD2F1 mice at the dose of 100 mg/kg, activity expressed as % T/C; format: functional, Mus musculus; summary of the method: as §1
# MX1 [15] = assay: In vivo body weight difference was determined in murine MX-1 tumor system at the dose of 90 mg/kg; format: functional, Mus musculus
# MX1 [16] = assay: In vivo activity against murine MX-1 tumor system at the dose of 90mg/kg, activity expressed as %T/C.; format: functional, Mus musculus
# MX1 [17] = assay: In vivo activity against murine MX-1 tumor system at the dose of 180 mg/kg, activity expressed as TDS; 0/6; format: functional, Mus musculus
# L1210 [18] = assay: In vivo activity against murine L1210 tumor system at the dose of 50 mg/kg, activity expressed as KE; format: functional, Mus musculus
# Summary of the method: (§2)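 L1210 lymphocytic leukemia: ascitic fluid with ca. 10^6 cells injected ip into CD2F1 mice. Dosing started 24 h after inoculation and was repeated daily for five doses in total, from solutions or suspensions made fresh each day. Toxicity day survivors were scored on day 5. Body weight difference is day 5 minus day 1. %T/C is based on median survival time versus controls.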
# MX1 [19] = assay: In vivo activity against murine MX-1 tumor system at the dose of 90 mg/kg, activity expressed as TDS; 6/6; format: functional, Mus musculus
# [20] = In vivo activity against murine M5076 tumor system at the dose of 90 mg/kg, activity expressed as KE; format: functional, Mus musculus
# [21] = In vivo activity against murine M5076 tumor system at the dose of 90 mg/kg, activity expressed as %T/C.; format: functional, Mus musculus
# [22] = In vivo activity against murine M5076 tumor system at the dose of mg/kg, activity expressed as %T/C.; format: functional, Mus musculus
# [23] = In vivo activity against murine M5076 tumor system at the dose of 180 mg/kg, activity expressed as TDS; 3/10; format: functional, Mus musculus
# Summary of the method: (§3)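 M5076: ascitic fluid with ca. 10^6 cells inoculated ip into CD2F1 mice. Dosing started 24 h after inoculation and was then given every 4 days for four doses in total, from solutions or suspensions made fresh each day. Toxicity day survivors were scored on day 5. Body weight difference is day 14 minus day 1. %T/C is based on median survival time versus controls.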
# [24] = In vivo activity against murine M5076 tumor system at the dose of 45 mg/kg, activity expressed as TDS; 10/10; format: functional, Mus musculus
# [25] = In vivo activity against murine M5076 tumor system at the dose of 90 mg/kg, activity expressed as TDS; 10/10; format: functional, Mus musculus
# L1210 [26] = assay: In vivo activity against murine L1210 tumor system at the dose of 25 mg/kg, activity expressed as %T/C.; format: functional, Mus musculus; summary of the method: as §2
# L1210 [27] = assay: In vivo activity against murine L1210 tumor system at the dose of 50 mg/kg, activity expressed as %T/C.; format: functional, Mus musculus; summary of the method: as §2
# L1210 [28] = assay: In vivo activity against murine L1210 tumor system at the dose of 100 mg/kg, activity expressed as TDS; 0/6; format: functional, Mus musculus; summary of the method: as §2
# L1210 [29] = assay: In vivo activity against murine L1210 tumor system at the dose of 25 mg/kg, activity expressed as TDS; 6/6; format: functional, Mus musculus; summary of the method: as §2
# L1210 [30] = assay: In vivo body weight difference was determined in murine L1210 tumor system at the dose of 25 mg/kg; format: functional, Mus musculus
# L1210 [31] = assay: In vivo body weight difference was determined in murine L1210 tumor system at the dose of 50 mg/kg; format: functional, Mus musculus
# L1210 [32] = assay: In vivo activity against murine L1210 tumor system at the dose of 25 mg/kg, activity expressed as KE; format: functional, Mus musculus; summary of the method: as §2
# L1210 [33] = assay: In vivo activity against murine L1210 tumor system at the dose of 50 mg/kg, activity expressed as TDS; 6/6; format: functional, Mus musculus; summary of the method: as §2
# [34] = In vivo body weight difference was determined in murine M5076 tumor system at the dose of 180 mg/kg; format: functional, Mus musculus
# [35] = In vivo body weight difference was determined in murine M5076 tumor system at the dose of 45 mg/kg; format: functional, Mus musculus
# [36] = In vivo body weight difference was determined in murine M5076 tumor system at the dose of 90 mg/kg; format: functional, Mus musculus
# [37] = In vivo activity against murine M5076 tumor system at the dose of 45 mg/kg, activity expressed as KE; format: functional, Mus musculus; summary of the method: as §3
# P388 [38] = assay: In vivo body weight difference was determined against P388 Lymphocytic Leukemia in CD2F1 mice at the dose of 100 mg/kg; format: functional, Mus musculus
# P388 [39] = assay: In vivo activity against P388 Lymphocytic Leukemia in CD2F1 mice at the dose of 12.5 mg/kg, activity expressed as TDS; 6/6; format: functional, Mus musculus; summary of the method: as §1
# P388 [40] = assay: In vivo activity against P388 Lymphocytic Leukemia in CD2F1 mice at the dose of 200 mg/kg, activity expressed as TDS; 6/6; format: functional, Mus musculus; summary of the method: as §1
# P388 [41] = assay: In vivo activity against P388 Lymphocytic Leukemia in CD2F1 mice at the dose of 25 mg/kg, activity expressed as TDS; 6/6; format: functional, Mus musculus; summary of the method: as §1
# P388 [42] = assay: In vivo activity against P388 Lymphocytic Leukemia in CD2F1 mice at the dose of 400 mg/kg, activity expressed as TDS; 0/6; format: functional, Mus musculus; summary of the method: as §1
# P388 [43] = assay: In vivo activity against P388 Lymphocytic Leukemia in CD2F1 mice at the dose of 50 mg/kg, activity expressed as TDS; 6/6; format: functional, Mus musculus; summary of the method: as §1
# P388 [44] = assay: In vivo body weight difference was determined against P388 Lymphocytic Leukemia in CD2F1 mice at the dose of 12.5 mg/kg; format: functional, Mus musculus
# P388 [45] = assay: In vivo body weight difference was determined against P388 Lymphocytic Leukemia in CD2F1 mice at the dose of 200 mg/kg; format: functional, Mus musculus
# P388 [46] = assay: In vivo body weight difference was determined against P388 Lymphocytic Leukemia in CD2F1 mice at the dose of 25 mg/kg; format: functional, Mus musculus
# P388 [47] = assay: In vivo body weight difference was determined against P388 Lymphocytic Leukemia in CD2F1 mice at the dose of 50 mg/kg; format: functional, Mus musculus
# P388 [48] = assay: In vivo activity against P388 Lymphocytic Leukemia in CD2F1 mice at the dose of 100 mg/kg, activity expressed as KE; format: functional, Mus musculus
# P388 [49] = assay: In vivo activity against P388 Lymphocytic Leukemia in CD2F1 mice at the dose of 12.5 mg/kg, activity expressed as KE; format: functional, Mus musculus
# P388 [50] = assay: In vivo activity against P388 Lymphocytic Leukemia in CD2F1 mice at the dose of 25 mg/kg, activity expressed as KE; format: functional, Mus musculus
# P388 [51] = assay: In vivo activity against P388 Lymphocytic Leukemia in CD2F1 mice at the dose of 50 mg/kg, activity expressed as KE; format: functional, Mus musculus
# P388 [52] = assay: In vivo activity against P388 Lymphocytic Leukemia in CD2F1 mice at the dose of 12.5 mg/kg, activity expressed as % T/C; format: functional, Mus musculus; summary of the method: as §1
# P388 [53] = assay: In vivo activity against P388 Lymphocytic Leukemia in CD2F1 mice at the dose of 100 mg/kg, activity expressed as TDS; 6/6; format: functional, Mus musculus; summary of the method: as §1
smiles,measurement,setting,value
CCOC(=O)c1cc[n+](C)c(Br)c1.O=S(=O)([O-])C(F)(F)F,K obs,[1],0.012 h⁻¹
same,half-life,[2],57.7 h
Cc1ccc(F)[n+](C)c1.O=S(=O)([O-])C(F)(F)F,K obs,[1],3.63 h⁻¹
same,half-life,[2],0.19 h
Cc1ccc(Cl)[n+](C)c1.O=S(=O)([O-])C(F)(F)F,K obs,[1],0.0425 h⁻¹
same,half-life,[2],269 h
CC(C)NC(=O)OCc1c(COC(=O)NC(C)C)c(-c2cc(Br)c(Cl)[n+](C)c2)n2c1CCC2.[I-],T/C,P388 [3],118%
same,TDS,P388 [4],4
same,TDS,P388 [5],4
same,TDS,P388 [6],4
same,BWD,P388 [7],-1 g
same,BWD,P388 [8],-0.7 g
same,BWD,P388 [9],-0.6 g
same,BWD,P388 [10],-0.4 g
same,T/C,P388 [11],105%
same,T/C,P388 [12],124%
same,TDS,P388 [13],4
same,T/C,P388 [14],122%
CCOC(=O)c1cc(Cl)[n+](C)c(Cl)c1.CS(=O)(=O)[O-],K obs,[1],6.84 h⁻¹
same,half-life,[2],2.1 h
CC(C)NC(=O)OCc1c(COC(=O)NC(C)C)c(-c2ccc(F)[n+](C)c2)n2c1CCC2.[I-],BWD,MX1 [15],0.5 g
same,T/C,MX1 [16],18%
same,TDS,MX1 [17],0
same,KE,L1210 [18],-2.03
same,TDS,MX1 [19],6
same,KE,[20],-1.4
same,T/C,[21],125%
same,T/C,[22],115%
same,TDS,[23],3
same,TDS,[24],10
same,TDS,[25],10
same,T/C,L1210 [26],119%
same,T/C,L1210 [27],123%
same,TDS,L1210 [28],0
same,TDS,L1210 [29],6
same,BWD,L1210 [30],-0.7 g
same,BWD,L1210 [31],-0.7 g
same,KE,L1210 [32],-2.09
same,TDS,L1210 [33],6
same,BWD,[34],-1.4 g
same,BWD,[35],-0.5 g
same,BWD,[36],-1.8 g
same,KE,[37],-1.79
same,BWD,P388 [38],0.1 g
same,T/C,P388 [3],141%
same,TDS,P388 [39],6
same,TDS,P388 [40],2
same,TDS,P388 [41],6
same,TDS,P388 [42],0
same,TDS,P388 [43],6
same,BWD,P388 [44],1.2 g
same,BWD,P388 [45],-0.1 g
same,BWD,P388 [46],-0.1 g
same,BWD,P388 [47],0.6 g
same,KE,P388 [48],1.54
same,KE,P388 [49],-1.42
same,KE,P388 [50],0.06
same,KE,P388 [51],0.32
same,T/C,P388 [52],112%
same,T/C,P388 [12],137%
same,TDS,P388 [53],6
same,T/C,P388 [14],158%

# Reference: ChEMBL document CHEMBL1124794, “Synthesis, chemistry, and antineoplastic activity of alpha-halopyridinium salts: potential pyridone prodrugs of acylated vinylogous carbinolamine tumor inhibitors” (J Med Chem, 1990)
